Data on 7 compounds can be found in publication PMC7031742 (Journal of Ginseng Research, 2018).

Data set [1] can be described thus: Pharmacokinetics of ginsenosides in human plasma after single or repeated. Type of data set: in vivo. To be noted: for Accumulation factor: AUC of repeated administration divided by AUC of single administration; for Detection in human plasma samples: after oral ingestion of red ginseng extract, LC-MS/MS; for AUC / Cmax / MRT / Tmax / half-life: male, human, plasma, po, 3 pouches of red ginseng extract; for half-life: t1/2, single dose of red ginseng extract, human plasma.

Data set [2] is described as follows: Permeability of ginsenoside in Caco-2 cells. Type of data set: in vitro ADME. To be noted: human; for Papp A→B at 1 h, 10 μM / Papp B→A at 1 h, 10 μM: Caco-2; for efflux ratio at 1 h, 10 μM: Caco-2, ER (efflux ratio), Caco-2, B to A / A to B. In a few lines:
(§1)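 Caco-2 cells (passage 41–43) grown in DMEM with 20% FBS, 1% nonessential amino acids, 4 mM L-glutamine and penicillin-streptomycin, then cultured 21 days on Transwell inserts. Test compound at 10 μM in HBSS was dosed for apical-to-basal and basal-to-apical transport over 1 h. Samples were quenched in methanol with berberine IS and analysed by LC-MS/MS. Papp = transport rate / (donor concentration × insert area).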
(In general: Caco-2 cells form a polarised layer with tight junctions and transporters.)

For data set [3] the following is noted: cited from earlier work.
The conditions of data set [4]: cited from earlier work. The source holds these as a separate data set.
Another data set has as its system Caco-2 cells. Briefly: Permeability of ginsenoside in Caco-2 cells. Type of data set: in vitro ADME. To be noted: for ER (efflux ratio): Caco-2, B to A / A to B; for Papp A to B: apical to basal; for Papp A to B / Papp B to A: 10 μM, 1 h; for Papp B to A: basal to apical. In a few lines: as §1

Several values for one entry are separate records, joined by “and”; a condition that tells them apart may be missing. Equal values may be shown once. Read-outs that look alike come from different tables or passages of the source. Where only a bound is given, the exact number is not on record here.

Broadly, the AUC is concentration integrated over time. What is called Cmax is the peak of the concentration-time curve. What is called MRT is the average time that molecules of a dose stay in the body. As a reminder, the Tmax is the time at which the peak concentration occurs. The half-life is how long it takes for the measured level to halve. Read a high half-life as slow decline. In general, Papp A→B refers to the apparent permeability from the apical to the basolateral side of a cell layer. Usually Papp B→A stands for how fast a substance crosses the layer from the basolateral side. For orientation: efflux ratio means a quotient of directional permeabilities that is used to spot active efflux.

Take `CC(C)=CCC[C@](C)(O[C@@H]1O[C@H](CO[C@@H]2OC[C@H](O)[C@H](O)[C@H]2O)[C@@H](O)[C@H](O)[C@H]1O)[C@H]1CC[C@]2(C)[C@@H]1[C@H](O)C[C@@H]1[C@@]3(C)CC[C@H](O[C@@H]4O[C@H](CO)[C@@H](O)[C@H](O)[C@H]4O[C@@H]4O[C@H](CO)[C@@H](O)[C@H](O)[C@H]4O)C(C)(C)[C@@H]3CC[C@]12C` [Rb2]: in data set [1], the Accumulation factor was 4.5–6.7 and 6.73; the “Detection in human plasma samples” value is “detected”; the AUC stood at 47.1 ± 16.4 ng·h/mL; the peak level (Cmax) was 1.26 ± 0.39 ng/mL. For the same compound, in data set [1], the MRT amounted to 26.8 ± 1.74 h, the Tmax turned out to be 3.87 ± 2.47 h and the half-life was 38.2 ± 20.3 h. In data set [2], this compound returned a Papp A→B at 1 h, 10 μM of 0.28 ± 0.02 ×10⁻⁶ cm/s and a Papp B→A at 1 h, 10 μM of 0.24 ± 0.05 ×10⁻⁶ cm/s. Further, the “Stability over the enzymatic and alkaline hydrolysis” value in data set [3] is recorded as “stable”.

As to `CC(C)=CCC[C@](C)(O[C@@H]1O[C@H](CO)[C@@H](O)[C@H](O)[C@H]1O)[C@H]1CC[C@]2(C)[C@@H]1[C@H](O)C[C@@H]1[C@@]3(C)CC[C@H](O[C@@H]4O[C@H](CO)[C@@H](O)[C@H](O)[C@H]4O[C@@H]4O[C@H](CO)[C@@H](O)[C@H](O)[C@H]4O)C(C)(C)[C@@H]3CC[C@]12C` [Rd], in data set [1], the Accumulation factor is 4.5–6.7 and 4.49; the “Detection in human plasma samples” value is on record as “detected”; the AUC amounted to 22.6 ± 18.3 ng·h/mL; the peak level (Cmax) was 0.7 ± 0.46 ng/mL. Besides, in data set [1], the MRT was 24.7 ± 2.23 h, the Tmax was found to be 4.87 ± 1.92 h and the half-life is 24 ± 15.3 h. In data set [2], the Papp A→B at 1 h, 10 μM came to 0.22 ± 0.02 ×10⁻⁶ cm/s; the Papp B→A at 1 h, 10 μM is 0.31 ± 0.04 ×10⁻⁶ cm/s; the efflux ratio at 1 h, 10 μM was less than 2. The “Stability over the enzymatic and alkaline hydrolysis” value in data set [3] is “stable”.

For `CC(C)=CCC[C@](C)(O[C@@H]1O[C@H](CO)[C@@H](O)[C@H](O)[C@H]1O)[C@H]1CC[C@]2(C)[C@@H]1[C@H](O)C[C@@H]1[C@@]3(C)CC[C@H](O)C(C)(C)[C@@H]3[C@@H](O[C@@H]3O[C@H](CO)[C@@H](O)[C@H](O)[C@H]3O)C[C@]12C` [Rg1], in data set [1], the “Detection in human plasma samples” value is “could not be found”. For the same compound, the Bioavailability in data set [4] (ref Odani et al. [10]) was 2%; in data set [4] (ref Xu et al. [11]), 18.4%.

For the compound `CC(C)=CCC[C@](C)(O[C@@H]1O[C@H](CO[C@@H]2O[C@H](CO)[C@@H](O)[C@H](O)[C@H]2O)[C@@H](O)[C@H](O)[C@H]1O)[C@H]1CC[C@]2(C)[C@@H]1[C@H](O)C[C@@H]1[C@@]3(C)CC[C@H](O[C@@H]4O[C@H](CO)[C@@H](O)[C@H](O)[C@H]4O[C@@H]4O[C@H](CO)[C@@H](O)[C@H](O)[C@H]4O)C(C)(C)[C@@H]3CC[C@]12C` [Rb1], in data set [1], the Accumulation factor is 4.5–6.7 and 4.55; the “Detection in human plasma samples” value is “detected”; the exposure (AUC) amounted to 82.7 ± 26.3 ng·h/mL; the highest level (Cmax) was 2.19 ± 0.73 ng/mL. Also, in data set [1], the MRT was found to be 26.8 ± 1.59 h, the time to peak (Tmax) was 3.53 ± 1.25 h and the half-life was 35 ± 8.46 h. In data set [2], the apical-to-basolateral permeability (Papp A→B) at 1 h, 10 μM was 0.27 ± 0.03 ×10⁻⁶ cm/s; the Papp B→A at 1 h, 10 μM is 0.3 ± 0.08 ×10⁻⁶ cm/s; the efflux ratio at 1 h, 10 μM was less than 2. Also, the Bioavailability in data set [4] (ref Odani et al. [10]) is given as 0.1%. Also, the Bioavailability in data set [4] (ref Xu et al. [11]) is reported as 4.3%. Moreover, the “Stability over the enzymatic and alkaline hydrolysis” value in data set [3] is listed as “stable”.

As to `CC(C)=CCC[C@](C)(O)[C@H]1CC[C@]2(C)[C@@H]1[C@H](O)C[C@@H]1[C@@]3(C)CC[C@H](O)C(C)(C)[C@@H]3[C@@H](O[C@@H]3O[C@H](CO)[C@@H](O)[C@H](O)[C@H]3O)C[C@]12C` [Rh1], the “Detection in human plasma samples” value in data set [1] was “could not be found”. Further, in the data set with Caco-2 cells, the “ER (efflux ratio)” value came to 6.27, the “Papp A to B” value is recorded as 0.22 ± 0.04 ☓10^−6 cm/s and the “Papp B to A” value is 1.35 ± 0.14 ☓10^−6 cm/s.

Turning to `CC(C)=CCC[C@](C)(O[C@@H]1O[C@H](CO[C@@H]2O[C@@H](CO)[C@H](O)[C@H]2O)[C@@H](O)[C@H](O)[C@H]1O)[C@H]1CC[C@]2(C)[C@@H]1[C@H](O)C[C@@H]1[C@@]3(C)CC[C@H](O[C@@H]4O[C@H](CO)[C@@H](O)[C@H](O)[C@H]4O[C@@H]4O[C@H](CO)[C@@H](O)[C@H](O)[C@H]4O)C(C)(C)[C@@H]3CC[C@]12C` [Rc], in data set [1], the Accumulation factor was 4.5–6.7 and 5.44; the “Detection in human plasma samples” value is on record as “detected”; the AUC turned out to be 59.4 ± 22.9 ng·h/mL; the concentration peaked (Cmax) at 1.5 ± 0.63 ng/mL. Also, in data set [1], the MRT is 27.4 ± 2.34 h, the time to peak (Tmax) turned out to be 3.68 ± 1.7 h and the half-life is 35.6 ± 14.8 h. In data set [2], the Papp A→B at 1 h, 10 μM was determined as 0.28 ± 0.09 ×10⁻⁶ cm/s; the Papp B→A at 1 h, 10 μM was 0.33 ± 0.06 ×10⁻⁶ cm/s; the efflux ratio at 1 h, 10 μM was less than 2. Further, the “Stability over the enzymatic and alkaline hydrolysis” value in data set [3] is “stable”.

In the case of `CC(C)=CCC[C@](C)(O)[C@H]1CC[C@]2(C)[C@@H]1[C@H](O)C[C@@H]1[C@@]3(C)CC[C@H](O[C@@H]4O[C@H](CO)[C@@H](O)[C@H](O)[C@H]4O[C@@H]4O[C@H](CO)[C@@H](O)[C@H](O)[C@H]4O)C(C)(C)[C@@H]3CC[C@]12C` [Rg3], in data set [1], the “Detection in human plasma samples” value is recorded as “absence”. In the data set on Caco-2 cells, the “ER (efflux ratio)” value amounted to 2.97, the “Papp A to B” value was 0.05 ± 0.01 ☓10^−6 cm/s and the “Papp B to A” value is 0.14 ± 0.06 ☓10^−6 cm/s.
